The source of these data is ChEMBL document CHEMBL5376017, “Glucosamine substituted sulfonylureas: IRS-PI3K-PKC-AKT-GLUT4 insulin signalling pathway intriguing agent” (RSC Med Chem, 2024).

The source made the active and inactive calls. The calls are words filed in the database; no cut-off is given here.

Test system in one data set: not listed separately
The data set is described as follows: Cytotoxicity against rat L6 cells assessed as cell viability at 50 to 250 uM incubated for 24 hrs by MTT assay relative to control. The format is toxicity, cell-based. The note with it: dose 50-250 µM, read-out: Activity. In outline: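 Rat L6 myoblasts, 2 × 10^4 cells per mL, allowed to attach, then exposed for 24 h to five concentrations (50–250 μM) from DMSO stocks; 0.1% DMSO as negative control. MTT at 0.5 mg mL−1 added for 4 h, formazan dissolved in DMSO, absorbance read at 570 nm. Viability calculated against control. Triplicate wells, three independent experiments.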
For the compound `CC(=O)OC[C@H]1OC(OC(C)=O)[C@H](NC(=O)NS(=O)(=O)c2ccc(Cl)cc2)[C@@H](OC(C)=O)[C@@H]1OC(C)=O` (some centres undefined), the viability at 24 h, up to 250 µM is 50%.

For the compound `O=C(N[C@H]1C(O)O[C@H](CO)[C@@H](O)[C@@H]1O)NS(=O)(=O)c1ccccc1` (some centres undefined), the viability at 24 h, up to 250 µM is less than 50%.

For `Cc1ccc(S(=O)(=O)NC(=O)N[C@H]2C(O)O[C@H](CO)[C@@H](O)[C@@H]2O)cc1` (some centres undefined), the viability at 24 h, up to 250 µM is 50%.

As to `CC(=O)OC[C@H]1OC(OC(C)=O)[C@H](NC(=O)NS(=O)(=O)c2ccc(C)cc2)[C@@H](OC(C)=O)[C@@H]1OC(C)=O` (some centres undefined), the viability at 24 h, up to 250 µM was determined as 50%.

The subject of another data set is L6. The data set is described as follows: Upregulation of IRS-1 expression in insulin resistant myotube differentiated rat L6 cells at 1 to 2 uM incubated for 24 hrs by qRT-PCR analysis. The format is functional, cell-based. The conditions noted are these: dose 1-2 µM. In outline: (§1)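 L6 myoblasts differentiated to myotubes in DMEM with 2% horse serum for 7 days, 2 × 10^4 cells per well. Insulin resistance induced in three steps: 25 mM glucose plus insulin for 24 h, then 5 mM glucose without insulin for 5 h, then insulin for 30 min. Compounds in DMEM with 2% inactivated FBS for 24 h. qPCR normalized to geometric mean of β-actin and γ-actin. Mean ± SEM, one-way ANOVA with Duncan test.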
(In general: In qPCR the cycle at which signal appears reflects the starting amount.)
In the case of `CC(=O)OC[C@H]1OC(OC(C)=O)[C@H](NC(=O)NS(=O)(=O)c2ccc(Cl)cc2)[C@@H](OC(C)=O)[C@@H]1OC(C)=O` (some centres undefined), the outcome was Active.

Regarding `O=C(N[C@H]1C(O)O[C@H](CO)[C@@H](O)[C@@H]1O)NS(=O)(=O)c1ccccc1` (some centres undefined), the outcome was Active.

Take `Cc1ccc(S(=O)(=O)NC(=O)N[C@H]2C(O)O[C@H](CO)[C@@H](O)[C@@H]2O)cc1` (some centres undefined): the outcome was Active.

Turning to `CC(=O)OC[C@H]1OC(OC(C)=O)[C@H](NC(=O)NS(=O)(=O)c2ccc(C)cc2)[C@@H](OC(C)=O)[C@@H]1OC(C)=O` (some centres undefined), the result was Active.

For another data set, the system named is Soleus muscle. The data set is described as follows: Upregulation of IRS-1 expression in insulin resistant Sprague-Dawley rat soleus muscle at 1 to 2 uM incubated for 24 hrs by qRT-PCR analysis. The note with it: dose 1-2 µM. The format is functional, tissue-based. The essentials:
(§2)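 Isolated rat soleus muscle in gassed (95% O2–5% CO2) Krebs–Henseleit buffer. Insulin resistance induced in four steps: KHB with 0.1% BSA and 1 mM pyruvate for 24 h at 37 °C, then high glucose/insulin for 24 h, then 25 mM glucose for 5 h, then insulin for 30 min. Tissue then exposed in KHB for 24 h. qPCR normalized to β-/γ-actin geometric mean. Mean ± SEM, ANOVA/Duncan.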
With `CC(=O)OC[C@H]1OC(OC(C)=O)[C@H](NC(=O)NS(=O)(=O)c2ccc(Cl)cc2)[C@@H](OC(C)=O)[C@@H]1OC(C)=O` (some centres undefined), the result was Active.

Take `O=C(N[C@H]1C(O)O[C@H](CO)[C@@H](O)[C@@H]1O)NS(=O)(=O)c1ccccc1` (some centres undefined): the result was Active.

Consider `Cc1ccc(S(=O)(=O)NC(=O)N[C@H]2C(O)O[C@H](CO)[C@@H](O)[C@@H]2O)cc1` (some centres undefined), for which the outcome was Active.

In the case of `CC(=O)OC[C@H]1OC(OC(C)=O)[C@H](NC(=O)NS(=O)(=O)c2ccc(C)cc2)[C@@H](OC(C)=O)[C@@H]1OC(C)=O` (some centres undefined), the result was Active.

The next data set deals with L6. In words: Upregulation of PI3K expression in insulin resistant myotube differentiated rat L6 cells at 1 to 2 uM incubated for 24 hrs by qRT-PCR analysis. It is filed as functional, cell-based. The conditions noted are these: dose 1-2 µM. The essentials: as §1
Take `CC(=O)OC[C@H]1OC(OC(C)=O)[C@H](NC(=O)NS(=O)(=O)c2ccc(Cl)cc2)[C@@H](OC(C)=O)[C@@H]1OC(C)=O` (some centres undefined): the outcome was Active.

Consider `O=C(N[C@H]1C(O)O[C@H](CO)[C@@H](O)[C@@H]1O)NS(=O)(=O)c1ccccc1` (some centres undefined), for which the result was Active.

In the case of `Cc1ccc(S(=O)(=O)NC(=O)N[C@H]2C(O)O[C@H](CO)[C@@H](O)[C@@H]2O)cc1` (some centres undefined), the result was Active.

As for `CC(=O)OC[C@H]1OC(OC(C)=O)[C@H](NC(=O)NS(=O)(=O)c2ccc(C)cc2)[C@@H](OC(C)=O)[C@@H]1OC(C)=O` (some centres undefined), the result was Active.

In the next data set the test system is Soleus muscle. The data set is described as follows: Upregulation of PI3K expression in insulin resistant Sprague-Dawley rat soleus muscle at 1 to 2 uM incubated for 24 hrs by qRT-PCR analysis. The format is functional, tissue-based. The note with it: dose 1-2 µM. In outline:
as §2
For `CC(=O)OC[C@H]1OC(OC(C)=O)[C@H](NC(=O)NS(=O)(=O)c2ccc(Cl)cc2)[C@@H](OC(C)=O)[C@@H]1OC(C)=O` (some centres undefined), the result was Active.

Turning to `O=C(N[C@H]1C(O)O[C@H](CO)[C@@H](O)[C@@H]1O)NS(=O)(=O)c1ccccc1` (some centres undefined), the result was Active.

For `Cc1ccc(S(=O)(=O)NC(=O)N[C@H]2C(O)O[C@H](CO)[C@@H](O)[C@@H]2O)cc1` (some centres undefined), the outcome was Active.

`CC(=O)OC[C@H]1OC(OC(C)=O)[C@H](NC(=O)NS(=O)(=O)c2ccc(C)cc2)[C@@H](OC(C)=O)[C@@H]1OC(C)=O` (some centres undefined): the result was Active.

The subject of another data set is L6. In words: Downregulation of PKC-alpha expression in insulin resistant myotube differentiated rat L6 cells at 1 to 2 uM incubated for 24 hrs by qRT-PCR analysis. The format is functional, cell-based. The note with it: dose 1-2 µM. The essentials: as §1
Consider `CC(=O)OC[C@H]1OC(OC(C)=O)[C@H](NC(=O)NS(=O)(=O)c2ccc(Cl)cc2)[C@@H](OC(C)=O)[C@@H]1OC(C)=O` (some centres undefined), for which the outcome was Active.

As for `O=C(N[C@H]1C(O)O[C@H](CO)[C@@H](O)[C@@H]1O)NS(=O)(=O)c1ccccc1` (some centres undefined), the outcome was Active.

On to `Cc1ccc(S(=O)(=O)NC(=O)N[C@H]2C(O)O[C@H](CO)[C@@H](O)[C@@H]2O)cc1` (some centres undefined), for which the result was Active.

As for `CC(=O)OC[C@H]1OC(OC(C)=O)[C@H](NC(=O)NS(=O)(=O)c2ccc(C)cc2)[C@@H](OC(C)=O)[C@@H]1OC(C)=O` (some centres undefined), the result was Active.

In a further data set the test system is Soleus muscle. The data set is described as follows: Downregulation of PKC-alpha expression in insulin resistant Sprague-Dawley rat soleus muscle at 1 to 2 uM incubated for 24 hrs by qRT-PCR analysis. It is filed as functional, tissue-based. The conditions noted are these: dose 1-2 µM. The essentials:
as §2
Take `CC(=O)OC[C@H]1OC(OC(C)=O)[C@H](NC(=O)NS(=O)(=O)c2ccc(Cl)cc2)[C@@H](OC(C)=O)[C@@H]1OC(C)=O` (some centres undefined): the result was Active.

`O=C(N[C@H]1C(O)O[C@H](CO)[C@@H](O)[C@@H]1O)NS(=O)(=O)c1ccccc1` (some centres undefined): the outcome was Active.

In the case of `Cc1ccc(S(=O)(=O)NC(=O)N[C@H]2C(O)O[C@H](CO)[C@@H](O)[C@@H]2O)cc1` (some centres undefined), the outcome was Active.

Consider `CC(=O)OC[C@H]1OC(OC(C)=O)[C@H](NC(=O)NS(=O)(=O)c2ccc(C)cc2)[C@@H](OC(C)=O)[C@@H]1OC(C)=O` (some centres undefined), for which the result was Active.

The test system of another data set is L6. The data set is described as follows: Upregulation of PKB/AKT2 expression in insulin resistant myotube differentiated rat L6 cells at 2 uM incubated for 24 hrs by qRT-PCR analysis. The format is functional, cell-based.
Conditions: not given
The essentials:
as §1
Take `CC(=O)OC[C@H]1OC(OC(C)=O)[C@H](NC(=O)NS(=O)(=O)c2ccc(Cl)cc2)[C@@H](OC(C)=O)[C@@H]1OC(C)=O` (some centres undefined): the outcome was Active.

For the compound `O=C(N[C@H]1C(O)O[C@H](CO)[C@@H](O)[C@@H]1O)NS(=O)(=O)c1ccccc1` (some centres undefined), the result was Active.

Consider `Cc1ccc(S(=O)(=O)NC(=O)N[C@H]2C(O)O[C@H](CO)[C@@H](O)[C@@H]2O)cc1` (some centres undefined), for which the outcome was Active.

Consider `CC(=O)OC[C@H]1OC(OC(C)=O)[C@H](NC(=O)NS(=O)(=O)c2ccc(C)cc2)[C@@H](OC(C)=O)[C@@H]1OC(C)=O` (some centres undefined), for which the result was Active.

In a further data set the test system is Soleus muscle. The data set is described as follows: Upregulation of PKB/AKT2 insulin resistant Sprague-Dawley rat soleus muscle at 2 uM incubated for 24 hrs by qRT-PCR analysis. It is filed as functional, tissue-based.
Conditions: not given
In outline: as §2
`CC(=O)OC[C@H]1OC(OC(C)=O)[C@H](NC(=O)NS(=O)(=O)c2ccc(Cl)cc2)[C@@H](OC(C)=O)[C@@H]1OC(C)=O` (some centres undefined): the result was Active.

Consider `O=C(N[C@H]1C(O)O[C@H](CO)[C@@H](O)[C@@H]1O)NS(=O)(=O)c1ccccc1` (some centres undefined), for which the outcome was Active.

For the compound `Cc1ccc(S(=O)(=O)NC(=O)N[C@H]2C(O)O[C@H](CO)[C@@H](O)[C@@H]2O)cc1` (some centres undefined), the result was Active.

On to `CC(=O)OC[C@H]1OC(OC(C)=O)[C@H](NC(=O)NS(=O)(=O)c2ccc(C)cc2)[C@@H](OC(C)=O)[C@@H]1OC(C)=O` (some centres undefined), for which the result was Active.

Another data set relates to L6. In words: Upregulation of GLUT4 expression in insulin resistant myotube differentiated rat L6 cells at 1 to 2 uM incubated for 24 hrs by qRT-PCR analysis. The conditions noted are these: dose 1-2 µM. It is filed as functional, cell-based. In outline:
as §1
With `CC(=O)OC[C@H]1OC(OC(C)=O)[C@H](NC(=O)NS(=O)(=O)c2ccc(Cl)cc2)[C@@H](OC(C)=O)[C@@H]1OC(C)=O` (some centres undefined), the result was Active.

Regarding `O=C(N[C@H]1C(O)O[C@H](CO)[C@@H](O)[C@@H]1O)NS(=O)(=O)c1ccccc1` (some centres undefined), the result was Active.

As to `Cc1ccc(S(=O)(=O)NC(=O)N[C@H]2C(O)O[C@H](CO)[C@@H](O)[C@@H]2O)cc1` (some centres undefined), the result was Active.

For `CC(=O)OC[C@H]1OC(OC(C)=O)[C@H](NC(=O)NS(=O)(=O)c2ccc(C)cc2)[C@@H](OC(C)=O)[C@@H]1OC(C)=O` (some centres undefined), the result was Active.

A further data set has as its system Soleus muscle. In words: Upregulation of GLUT4 expression in insulin resistant Sprague-Dawley rat soleus muscle at 1 to 2 uM incubated for 24 hrs by qRT-PCR analysis. It is filed as functional, tissue-based. The note with it: dose 1-2 µM. The essentials: as §2
For `CC(=O)OC[C@H]1OC(OC(C)=O)[C@H](NC(=O)NS(=O)(=O)c2ccc(Cl)cc2)[C@@H](OC(C)=O)[C@@H]1OC(C)=O` (some centres undefined), the outcome was Active.

`O=C(N[C@H]1C(O)O[C@H](CO)[C@@H](O)[C@@H]1O)NS(=O)(=O)c1ccccc1` (some centres undefined): the result was Active.

On to `Cc1ccc(S(=O)(=O)NC(=O)N[C@H]2C(O)O[C@H](CO)[C@@H](O)[C@@H]2O)cc1` (some centres undefined), for which the result was Active.

With `CC(=O)OC[C@H]1OC(OC(C)=O)[C@H](NC(=O)NS(=O)(=O)c2ccc(C)cc2)[C@@H](OC(C)=O)[C@@H]1OC(C)=O` (some centres undefined), the outcome was Active.
